Where a chain is given by its changes, count along the chain named. Like-named read-outs stand apart in the source and are kept apart here. Each block holds one compound with its values, some of them ahead of it. Ends that are not written are not given here.
Experiments:
[1] = system: PDE activity in GH4C1 cells; assay: Effect of PDE inhibitors on forskolin-induced Ca2+ influx in GH4C1 cells; type: cell-based, rat; settings: Δ61–90/C460W/E583M channels, 10 μM forskolin, 1 μM nimodipine
[2] = system: PDE activity in HEK-293 cells; assay: Effects of PDE inhibitors on forskolin-induced Ca2+ influx in HEK-293 cells; type: cell-based, human; settings: C460W/E583M channels, 1 μM forskolin, IBMX 10 or 100 μM, RO-20-1724 10 μM
[3] = system: CNG channel; assay: CNG channel activity in excised patches with PDE inhibitor; type: biochemical, rat; settings: 100 μM IBMX, data not shown
Method in brief: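 Patch clamp on rat olfactory CNG channels expressed from an adenovirus vector. Gigaohm seals were formed, then patches were excised by shearing the cell off the pipette with a liquid jet. Currents were elicited by 250-ms pulses to +50 and −50 mV from a 0 mV holding potential and sampled at five times the filter setting.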

[4] = system: HEK-293 cells; assay: Equilibration of PDE inhibitors across the plasma membrane; type: cell-based, human; settings: data not shown
[5] = molecular target: T1, WT rat olfactory CNG channel α subunit (Rattus norvegicus, UniProt Q00195); assay: Excised inside-out patch recording, WT CNG channel; type: biochemical; settings: for N (Hill coefficient): mean ± SD of three experiments
T1 sequence (Q00195 1-664): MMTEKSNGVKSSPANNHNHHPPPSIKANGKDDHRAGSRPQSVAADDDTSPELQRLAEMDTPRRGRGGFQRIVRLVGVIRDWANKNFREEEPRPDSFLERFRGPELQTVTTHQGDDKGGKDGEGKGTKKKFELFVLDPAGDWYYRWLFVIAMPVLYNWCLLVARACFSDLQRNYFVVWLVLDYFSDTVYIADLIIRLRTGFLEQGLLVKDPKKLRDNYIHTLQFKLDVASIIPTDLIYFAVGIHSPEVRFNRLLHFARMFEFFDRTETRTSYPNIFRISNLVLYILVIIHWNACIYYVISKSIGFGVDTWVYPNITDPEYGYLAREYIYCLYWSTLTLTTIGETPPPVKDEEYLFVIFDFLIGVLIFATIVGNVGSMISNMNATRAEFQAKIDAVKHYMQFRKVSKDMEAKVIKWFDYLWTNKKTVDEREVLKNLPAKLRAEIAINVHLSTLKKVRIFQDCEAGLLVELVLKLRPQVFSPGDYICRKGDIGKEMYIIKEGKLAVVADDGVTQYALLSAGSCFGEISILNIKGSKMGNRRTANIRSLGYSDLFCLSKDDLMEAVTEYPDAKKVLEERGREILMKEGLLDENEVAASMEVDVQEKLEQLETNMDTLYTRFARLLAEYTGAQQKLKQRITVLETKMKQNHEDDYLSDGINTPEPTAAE

[6] = molecular target: T2, E583M rat olfactory CNG channel (Rattus norvegicus, UniProt Q00195, E583M); assay: Excised inside-out patch recording, E583M CNG channel; type: biochemical; settings: for N (Hill coefficient): mean ± SD of three experiments
T2 sequence (Q00195 1-664 E583M): T1 sequence (Q00195 1-664) with E583M

[7] = molecular target: T3, C460W/E583M rat olfactory CNG channel (Rattus norvegicus, UniProt Q00195, C460W/E583M); assay: Excised inside-out patch recording, C460W/E583M CNG channel; type: biochemical; settings: for N (Hill coefficient): mean ± SD of three experiments
T3 sequence (Q00195 1-664 C460W/E583M): T1 sequence (Q00195 1-664) with C460W, E583M

[8] = molecular target: T4, Δ61–90/C460W/E583M rat olfactory CNG channel (Rattus norvegicus, UniProt Q00195, C460W/DEL61-90/E583M); assay: Excised inside-out patch recording, Δ61–90/C460W/E583M CNG channel; type: biochemical; settings: Δ61-90/C460W/E583M channel, mean ± SD of three experiments; for EC50: read-out: K1/2 (concentration that gives half-maximal current)
T4 sequence (Q00195 with tags, fused parts or gaps DEL61-90/C460W/E583M): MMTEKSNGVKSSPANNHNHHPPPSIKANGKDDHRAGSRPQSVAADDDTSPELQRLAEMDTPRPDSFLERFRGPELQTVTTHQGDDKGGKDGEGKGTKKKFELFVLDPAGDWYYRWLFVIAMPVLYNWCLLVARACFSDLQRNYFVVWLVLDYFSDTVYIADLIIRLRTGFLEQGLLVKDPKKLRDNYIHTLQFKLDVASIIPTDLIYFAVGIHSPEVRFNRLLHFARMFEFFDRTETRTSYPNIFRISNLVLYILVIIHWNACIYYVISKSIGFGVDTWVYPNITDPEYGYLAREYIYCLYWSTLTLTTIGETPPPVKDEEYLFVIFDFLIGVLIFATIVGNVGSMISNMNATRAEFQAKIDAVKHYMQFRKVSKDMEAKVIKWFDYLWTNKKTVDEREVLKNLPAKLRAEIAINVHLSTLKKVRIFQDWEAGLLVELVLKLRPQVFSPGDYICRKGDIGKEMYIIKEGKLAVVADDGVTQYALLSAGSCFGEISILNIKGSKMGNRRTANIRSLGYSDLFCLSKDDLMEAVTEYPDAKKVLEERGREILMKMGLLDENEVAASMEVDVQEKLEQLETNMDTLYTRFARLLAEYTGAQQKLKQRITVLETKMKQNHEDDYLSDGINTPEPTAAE

[9] = system: HEK-293 cells expressing CNG channels; assay: Forskolin-induced Ca2+ influx through expressed CNG channels in HEK-293 cells; type: cell-based, human; settings: for forskolin concentration at which delay and rate of Ca2+ influx saturate: 100 μM IBMX
Method in brief: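 HEK-293 cells were infected with channel-encoding adenovirus (MOI 10) and detached at 24 h with PBS/0.03% EDTA. They were loaded at room temperature for 30–40 min with 4 μM fura-2/AM and 0.02% pluronic F-127, then resuspended in HEPES-buffered saline with 1 mM CaCl2, pH 7.4, and stirred in a cuvette. 100 μM IBMX was added at 0 s and forskolin at 180 s. ΔF/F0 was read at ex 380/em 510 nm; n = 4 batches.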

[10] = system: GH4C1 cells expressing C460W/E583M channels; assay: AC activator-induced Ca2+ influx in GH4C1 cells expressing C460W/E583M channels; type: cell-based, rat; settings: after vehicle or 100 μM IBMX
Method in brief: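 Rat GH4C1 cells kept in Ham's F-10 (15% horse serum, 2.5% FBS, pH 6.8, 37°C), adenovirus-infected (MOI 50), assayed within 12 h of harvest at 48 h post-infection. Loaded 70 min with 4 μM fura-2/AM at room temperature, then washed. Read in pH 7.4 saline (1 mM CaCl2) at ex 380/em 510 nm as ΔF/F0. Nimodipine 1 μM at time zero; IBMX/vehicle at 60 s; agonist afterwards.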

[11] = system: HEK-293 and C6–2B glioma cells; settings: ref Rich et al. 2000, cited from earlier work
[12] = system: voltage-gated Ca2+ channels; assay: Block of Ca2+ influx through voltage-gated Ca2+ channels in GH4C1 cells; type: cell-based, rat; settings: 1 μM nimodipine, membrane depolarization in 24 mM external KCl, data not shown
[13] = read-out: K1/2 (concentration that gives half-maximal current), +50 mV, mean ± SD of three experiments
[14] = read-out: K1/2 (concentration that gives half-maximal current), −50 mV, mean ± SD of three experiments
[15] = read-out: K1/2, +50 mV, experiment shown in Fig. 2

Compound: COCc1nc2c([nH]1)c(=O)n(C)c(=O)n2CC(C)C [8-methoxymethyl-IBMX]
effect on PDE activity / forskolin-induced Ca2+ influx [1]: significantly inhibited PDE activity

Compound: CCOC(=O)c1cnc2c(cnn2CC)c1NN=C(C)C [Etazolate]
effect on forskolin-induced Ca2+ influx [2]: significantly increased the forskolin-induced Ca^2+ influx

time to complete equilibration across the plasma membrane [4]: < 180 s
Compound: CC(C)Cn1c(=O)n(C)c(=O)c2[nH]cnc21 [IBMX, 3-isobutyl-1-methylxanthine]
effect on CNG channel activity in excised patches [3]: did not alter CNG channel activity | effect on forskolin-induced Ca2+ influx [2]: significant forskolin-induced Ca^2+ influx was observed | effect on PDE activity / forskolin-induced Ca2+ influx [1]: significantly inhibited PDE activity

Compound: CCCCOc1cc(CC2CNC(=O)N2)ccc1OC (stereo not shown) [RO-20-1724, 4-(3-butoxy-4-methoxybenzyl)-2-imidazolidinone]
effect on forskolin-induced Ca2+ influx [2]: significant forskolin-induced Ca^2+ influx was observed | time to complete equilibration across the plasma membrane [4]: < 180 s | effect on PDE activity / forskolin-induced Ca2+ influx [1]: also inhibited PDE activity

time to complete equilibration across the plasma membrane [4]: < 180 s
Compound: COc1ccc(C2CNC(=O)C2)cc1OC1CCCC1 (stereo not shown) [Rolipram]
effect on forskolin-induced Ca2+ influx [2]: significantly increased the forskolin-induced Ca^2+ influx | effect on PDE activity / forskolin-induced Ca2+ influx [1]: also inhibited PDE activity

N (Hill coefficient) ([5]; +50 mV): 2.3 ± 0.1 | EC50 [5, 13]: 1.6 ± 0.1 µM | EC50 [5, 14]: 1.3 ± 0.4 µM | N (Hill coefficient) ([5]; −50 mV): 2.5 ± 0.4 | N (Hill coefficient) ([6]; +50 mV): 2.4 ± 0.2 | EC50 [6, 13]: 28 ± 2 µM | EC50 [6, 14]: 32 ± 4 µM | EC50 [6, 15]: 25 µM | N (Hill coefficient) ([6]; −50 mV): 1.9 ± 0.2 | N (Hill coefficient) ([7]; +50 mV): 2.8 ± 0.3 | EC50 [7, 13]: 12 ± 2 µM | EC50 [7, 14]: 6.2 ± 1 µM | EC50 [7, 15]: 11 µM | N (Hill coefficient) ([7]; −50 mV): 2.7 ± 0.1 | EC50 ([8]; +50 mV): 36 ± 4 µM | EC50 ([8]; −50 mV): 16 ± 1 µM | N (Hill coefficient) ([8]; +50 mV): 1.8 ± 0.2 | N (Hill coefficient) ([8]; −50 mV): 2.6 ± 0.2
Compound: Nc1nc2c(ncn2[C@@H]2O[C@@H]3COP(=O)(O)O[C@H]3[C@H]2O)c(=O)[nH]1 [cGMP]

Compound: C=C[C@@]1(C)CC(=O)[C@]2(O)[C@@]3(C)[C@@H](O)CCC(C)(C)[C@@H]3[C@H](O)[C@H](OC(C)=O)[C@@]2(C)O1 [forskolin]
forskolin concentration at which delay and rate of Ca2+ influx saturate ([9]; HEK-293 cells expressing C460W/E583M channel): 5 µM | forskolin concentration at which delay and rate of Ca2+ influx saturate ([9]; HEK-293 cells expressing E583M channel): 20 µM | forskolin concentration at which delay and rate of Ca2+ influx saturate ([9]; HEK-293 cells expressing WT channel): > 50 µM | forskolin concentration at which delay and rate of Ca2+ influx saturate ([9]; HEK-293 cells expressing Δ61–90/C460W/E583M channel): 20 µM | cAMP accumulation and Ca2+ influx after addition ([10]; 10 μM forskolin): caused additional cAMP accumulation and Ca^2+ influx | forskolin-induced increase in cAMP concentration measured using CNG channels ([11]; local cAMP near the plasma membrane): > 25 µM | forskolin-induced increase in cAMP concentration averaged throughout the accessible cell volume [11]: 1 to 2 µM

Compound: COCCOC(=O)C1=C(C)NC(C)=C(C(=O)OC(C)C)C1c1cccc([N+](=O)[O-])c1 (stereo not shown) [nimodipine]
effect on forskolin or pCPT-cGMP induced Ca2+ influx through CNG channels ([9]; 1 μM nimodipine, HEK-293 cells, data not shown): did not alter | block of Ca2+ influx through voltage-gated Ca2+ channels [12]: sufficient to block Ca^2+ influx through voltage-gated Ca^2+ channels

Compound: vasoactive intestinal peptide (HSDAVFTDNYTRLRKQMAVKKYLNSILN; ends and bridges not checked; UniProt P01282 125-152, looked up) [VIP]
cAMP accumulation and Ca2+ influx after addition ([10]; 100 nM VIP): caused additional cAMP accumulation and Ca^2+ influx

Source: article PMC2233745 (The Journal of General Physiology, 2001)
